Results on two compounds are retold here after ChEMBL document CHEMBL3808312, “Bioactive Constituents of Glycyrrhiza uralensis (Licorice): Discovery of the Effective Components of a Traditional Herbal Medicine” (J Nat Prod, 2016).

Active and inactive are the calls of the source. The rule behind the calls is not given here. Some results are limits rather than exact numbers.

For data set [1], the system named is HepG2. Briefly: Cytotoxicity against human HepG2 cells assessed as reduction in cell viability at 10 uM after 24 hrs by MTS assay. It is filed as functional.
Data set [2] concerns HepG2. Briefly: Cytotoxicity against human HepG2 cells assessed as reduction in cell viability after 24 hrs by MTS assay. In kind it is functional, cell-based. As to conditions: HepG2, 24 h. The gist of the method:
(§1)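 Cells seeded at 5 × 10^3/well and cultured overnight, then exposed to compounds for 24 h. Viability read by MTS. Media: SW480 in RPMI1640, A549 in DMEM, MCF7 in MEM. […] Irinotecan positive control.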
On the technique in general: Formazan colour is commonly taken as a measure of viable cells.

Data set [3] has as its system MCF7. Briefly: Cytotoxicity against human MCF7 cells assessed as reduction in cell viability at 10 uM after 24 hrs by MTS assay. It is filed as functional. The gist of the method:
(§2)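 Cells seeded at 5 × 10^3/well and cultured overnight, then exposed to compounds for 24 h. Viability read by MTS. Media: SW480 in RPMI1640, A549 in DMEM, MCF7 in MEM. Irinotecan positive control.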

The subject of data set [4] is SW480. Briefly: Cytotoxicity against human SW480 cells assessed as reduction in cell viability at 10 uM after 24 hrs by MTS assay. It is filed as functional. The gist of the method: as §2
The target in data set [5] is T1, Tyrosinase (Homo sapiens) (UniProt P14679).
T1 sequence (whole entry): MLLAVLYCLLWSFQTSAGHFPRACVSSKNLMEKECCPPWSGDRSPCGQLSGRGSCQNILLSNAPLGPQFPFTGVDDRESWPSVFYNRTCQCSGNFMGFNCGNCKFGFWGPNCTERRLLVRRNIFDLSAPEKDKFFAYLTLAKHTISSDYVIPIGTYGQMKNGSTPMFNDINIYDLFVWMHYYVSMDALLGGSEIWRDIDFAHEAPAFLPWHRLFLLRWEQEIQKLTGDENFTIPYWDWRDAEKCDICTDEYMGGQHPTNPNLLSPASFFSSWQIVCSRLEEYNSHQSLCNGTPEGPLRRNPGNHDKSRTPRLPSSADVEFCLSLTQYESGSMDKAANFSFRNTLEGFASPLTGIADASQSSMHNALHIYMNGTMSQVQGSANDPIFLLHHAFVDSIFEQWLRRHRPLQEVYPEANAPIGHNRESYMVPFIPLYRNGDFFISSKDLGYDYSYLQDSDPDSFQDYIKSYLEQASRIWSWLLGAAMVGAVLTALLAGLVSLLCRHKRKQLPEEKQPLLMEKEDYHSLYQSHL
Briefly: Inhibition of tyrosinase (unknown origin) using L-tyrosine as substrate assessed as oxidation of L-tyrosine at 20 uM after 15 mins. The gist of the method: (§3)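 Tyrosinase at 333 U/mL (stock) in 45 mM sodium phosphate, pH 6.6, with 2 mM L-tyrosine (stock). Incubated 37 °C for 15 min; oxidation read at 492 nm. Screened at 20 μM; dose-response for IC50. Glyasperin C positive control.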

The subject of data set [6] is MCF7. Briefly: Cytotoxicity against human MCF7 cells assessed as reduction in cell viability after 24 hrs by MTS assay. In kind it is functional, cell-based. As to conditions: MCF7, 24 h. The gist of the method: as §1
For data set [7], the system named is A549. Briefly: Cytotoxicity against human A549 cells assessed as reduction in cell viability at 10 uM after 24 hrs by MTS assay. In kind it is functional. In short, it runs like this: as §2
Data set [8] concerns SW480. Briefly: Cytotoxicity against human SW480 cells assessed as reduction in cell viability after 24 hrs by MTS assay. The following applies: SW480, 24 h. It is filed as functional, cell-based. In short, it runs like this:
as §1

Data set [9] deals with A549. Briefly: Cytotoxicity against human A549 cells assessed as reduction in cell viability after 24 hrs by MTS assay. In kind it is functional, cell-based. As to conditions: A549, 24 h. In short, it runs like this: as §1
Data set [10] has as its target T2, Tyrosinase (Homo sapiens, UniProt P14679).
T2 sequence (P14679 whole entry): T1 sequence (whole entry)
Briefly: Inhibition of tyrosinase (unknown origin) using L-tyrosine as substrate assessed as oxidation of L-tyrosine after 15 mins. In short, it runs like this:
as §3

In data set [11] the target is T3, Nuclear factor erythroid 2-related factor 2 (Homo sapiens) (UniProt Q16236).
T3 sequence (whole entry): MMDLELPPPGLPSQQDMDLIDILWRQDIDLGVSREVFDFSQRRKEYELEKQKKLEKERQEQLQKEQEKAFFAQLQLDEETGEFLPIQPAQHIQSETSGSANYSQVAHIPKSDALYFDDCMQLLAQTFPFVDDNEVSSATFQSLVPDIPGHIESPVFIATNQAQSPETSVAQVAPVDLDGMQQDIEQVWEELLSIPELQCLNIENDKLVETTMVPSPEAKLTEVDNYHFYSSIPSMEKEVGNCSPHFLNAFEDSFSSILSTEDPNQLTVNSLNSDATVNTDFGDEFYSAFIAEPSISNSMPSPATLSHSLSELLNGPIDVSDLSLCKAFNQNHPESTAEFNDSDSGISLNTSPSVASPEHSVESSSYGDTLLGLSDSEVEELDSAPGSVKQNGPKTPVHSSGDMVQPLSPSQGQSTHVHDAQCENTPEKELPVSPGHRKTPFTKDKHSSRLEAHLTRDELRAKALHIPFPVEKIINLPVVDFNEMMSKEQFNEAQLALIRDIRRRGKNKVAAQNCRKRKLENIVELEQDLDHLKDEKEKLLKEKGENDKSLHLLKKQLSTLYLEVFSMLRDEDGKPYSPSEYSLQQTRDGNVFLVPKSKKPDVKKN
Briefly: Activation of NRF2 in human HepG2 cells by Western blot analysis. It is filed as cell-based. The gist of the method:
(§4)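 HepG2 cells treated with or without compound. HO-1 and NQO1 transcripts measured by RT-PCR after total RNA extraction and reverse transcription, amplified against β-actin with human primers. For protein, 20 μg lysate (RIPA) separated on 10% SDS-PAGE, blotted to PVDF, probed with antibodies to Nrf2, HO-1, NQO-1 and β-actin, and detected by ECL.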
On the technique in general: A western blot detects proteins with antibodies after separation by electrophoresis.

The subject of data set [12] is Mus musculus. Briefly: In vivo NRF2 activation in ip dosed C57BL/6J mouse assessed as increase in liver transcription of HO-1 administered as qd for 3 days measured 3 hrs post last dose by qRT-PCR analysis. It is filed as functional, organism-based. In short, it runs like this:
(§5)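 Male C57BL/6J mice given compound in corn oil at 5 or 10 mg/kg ip for three consecutive days; controls received corn oil. Liver harvested 3 h after final dose. HO-1 and NQO-1 mRNA measured by qRT-PCR with mouse primers. Nrf2 and HO-1 protein measured by Western blot (20 μg, 10% SDS-PAGE, ECL).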

Data set [13] has as its system Mus musculus. Briefly: Hepatoprotective activity in ip dosed C57BL/6J mouse assessed as reduction in CCL4-induced serum AST level administered qd for 3 days followed by CCL4 addition at 3 hrs post last dose measured after 24 hrs. It is filed as functional, organism-based. In short, it runs like this: (§6)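 Seven-week-old male C57BL/6J mice, n = 10/group, given compound in corn oil (0.5 or 1 mg/mL) at 5 or 10 mg/kg ip once daily for 3 days. CCl4 at 200 μL/kg ip (2% v/v in corn oil) given 3 h after the last dose. Sacrifice at 24 h. Serum ALT/AST measured; liver GSH by GSH/GSSG kit normalized to BCA protein; left lobe H&E stained and scored blind at 4× and 20×.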

In data set [14] the test system is Mus musculus. Briefly: Hepatoprotective activity in C57BL/6J mouse assessed as attenuation of CCL4-mediated GSH level depletion measured as GSH level […] of protein at 5 mg/kg, ip administered qd for 3 days followed by CCL4 addition at 3 hrs post last dose measured after 24 hrs by GSH/GSSG assay (reference value: 0.86 +/- 0.38 nmol). It is filed as functional. In short, it runs like this: as §6

For data set [15], the target named is T3, Nuclear factor erythroid 2-related factor 2 (Homo sapiens). Briefly: Activation of NRF2 transcription in human HepG2C8 cells at 20 uM after 6 hrs by luciferase reporter gene assay relative to control. It is filed as cell-based. In short, it runs like this:
(§7)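 Luciferase reporter in HepG2C8 cells, which are HepG2 stably transfected with an Nrf2 luciferase reporter and grown in MEM. Screened at 10 μM, with dose-response over 2.5−40 μM. Activity expressed as fold of control. tBHQ positive control.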
A general note: Reporter assays use an easily measured gene product as a stand-in for the process of interest.

Data set [16] relates to Mus musculus. Briefly: In vivo NRF2 activation in ip dosed C57BL/6J mouse assessed as increase in liver transcription of NQO-1 administered as qd for 3 days measured 3 hrs post last dose by qRT-PCR analysis. In kind it is functional, organism-based. The gist of the method:
as §5

For data set [17], the system named is Mus musculus. Briefly: In vivo increase in NRF2 levels in C57BL/6J mouse liver at 5 to 10 mg/kg, ip qd administered for 3 days measured 3 hrs post last dose by Western blot analysis. It is filed as functional, organism-based. The gist of the method:
as §5

The test system of data set [18] is Mus musculus. Briefly: In vivo increase in HO-1 levels in C57BL/6J mouse liver at 5 to 10 mg/kg, ip qd administered for 3 days measured 3 hrs post last dose by Western blot analysis. It is filed as functional, organism-based. The gist of the method: as §5
In data set [19] the target is T3, Nuclear factor erythroid 2-related factor 2 (Homo sapiens). Briefly: Activation of NRF2 transcription in human HepG2C8 cells at 40 uM after 6 hrs by luciferase reporter gene assay relative to control. In kind it is cell-based. The gist of the method: as §7
Data set [20] deals with Mus musculus. Briefly: Hepatoprotective activity in C57BL/6J mouse assessed as attenuation of CCL4-mediated GSH level depletion measured as GSH level […] of protein at 10 mg/kg, ip administered qd for 3 days followed by CCL4 addition at 3 hrs post last dose measured after 24 hrs by GSH/GSSG assay (reference value: 0.86 +/- 0.38 nmol). In kind it is functional. In short, it runs like this:
as §6

The target of data set [21] is T3, Nuclear factor erythroid 2-related factor 2 (Homo sapiens). Briefly: Activation of NRF2 transcription in human HepG2C8 cells at 10 uM after 6 hrs by luciferase reporter gene assay relative to control. In kind it is cell-based. In short, it runs like this:
as §7

Data set [22] shares this target. Briefly: Activation of NRF2 in human HepG2 cells assessed as upregulation of HO-1 level by Western blot analysis. In kind it is cell-based. In short, it runs like this: as §4
Data set [23] concerns Mus musculus. Briefly: Hepatoprotective activity in C57BL/6J mouse assessed as prevention of CCL4-induced severe hepatic lesions at 5 mg/kg, ip administered qd for 3 days followed by CCL4 addition at 3 hrs post last dose measured after 24 hrs by hematoxylin-eosin staining. In kind it is functional, organism-based. The gist of the method: as §6
Data set [24] deals with T3, Nuclear factor erythroid 2-related factor 2 (Homo sapiens). Briefly: Activation of NRF2 in human HepG2 cells assessed as induction of NQO-1 transcription by RT-PCR analysis. It is filed as cell-based. In short, it runs like this:
as §4

For data set [25], the system named is HepG2. Briefly: Toxicity in human HepG2 cells at 20 to 40 uM. In kind it is cell-based. As to conditions: hepg2, 40 µM.
Data set [26] deals with Influenza A virus. Briefly: Antiviral activity against Influenza A virus A/WSN/33(H1N1) infected in MDCK cells at 100 uM preincubated with virus for 15 mins followed by cells addition measured at 36 hrs post infection. In kind it is functional, A/WSN/1933(H1N1). In short, it runs like this: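 MDCK canine kidney cells grown in DMEM and infected with influenza A/WSN/33 (H1N1). Compounds screened at 100 μM. Oseltamivir phosphate served as the positive control.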

In data set [27] the test system is Mus musculus. Briefly: Hepatoprotective activity in ip dosed C57BL/6J mouse assessed as reduction in CCL4-induced serum ALT level administered qd for 3 days followed by CCL4 addition at 3 hrs post last dose measured after 24 hrs. In kind it is functional, organism-based. In short, it runs like this:
as §6

Data set [28] concerns the target T3, Nuclear factor erythroid 2-related factor 2 (Homo sapiens). Briefly: Activation of NRF2 transcription in human HepG2C8 cells after 6 hrs by luciferase reporter gene assay. It is filed as cell-based. In short, it runs like this: as §7
For data set [29] the target is unchanged. Briefly: Activation of NRF2 in human HepG2 cells assessed as induction of HO-1 transcription by RT-PCR analysis. In kind it is cell-based. In short, it runs like this: as §4

For `COc1cc2c(c(OC)c1CC=C(C)C)C[C@H](c1ccc(O)cc1O)CO2` [GLYASPERIN D], the Activity in data set [1] was 99%; in [3], 98%; in data set [4] it was 78%; in [7] it was 25%. Moreover, the concentration for half-maximal inhibition (IC50) in data set [2] is 3.8 µM; in data set [6] it was 6.7 µM; in data set [8], 7.2 µM; in data set [9], 12.9 µM; in data set [10], 154 nM. Besides, the inhibition in data set [5] was above 95%.

Take `COc1cc(O)ccc1/C=C/C(=O)c1ccc(O)cc1` [ECHINATIN]: the Activity entry in [11] is “Dose-dependent effect”; in data set [12] it was “Dose-dependent effect”; in [13], “Dose-dependent effect”; in data set [14], 2.42 nmol; in data set [16], “Dose-dependent effect”; in data set [20] it was 2.58 nmol. For the same compound, the Activity result in [22] was “Dose-dependent effect”; in data set [24] it was “Dose-dependent effect”; in data set [25] it was “Toxic”; in [26], above 30%; in [27], “Dose-dependent effect”; in data set [28] it was “Dose-dependent effect”. Moreover, the Activity result in [29] was “Dose-dependent effect”. The fold change (FC) in data set [15] came to 6.8; in data set [19], 4.3; in data set [21], 5.46. In addition, the outcome in [17], in [18] and in [23] was Active. Also, the inhibition result in data set [5] is “Active”.

In general, IC50 refers to the concentration that gives 50% inhibition. For orientation: inhibition means the percentage by which the read-out fell short of the control.
